Measured values from ChEMBL document CHEMBL2202972, “Synthesis and biological evaluation of 2-substituted-4-(3',4',5'-trimethoxyphenyl)-5-aryl thiazoles as anticancer agents” (Bioorg Med Chem, 2012).
Each block holds one molecule with its values, some of them ahead of it. Calls of active or inactive are those of the source. The rule behind the calls is not given here.

Experiments:
[1] = Inhibition of bovine brain tubulin polymerization preincubated for 15 mins by turbidimetric analysis; parameters: species or system Bos taurus
Procedure, shortened: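 Bovine brain tubulin (10 μM) in glutamate buffer preincubated with varying compound concentrations for 15 min at 30 °C, then chilled to 0 °C. GTP 0.4 mM added and mixtures warmed to 30 °C in a spectrophotometer; assembly followed by turbidity at 350 nm.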

HT-29 = test: Antiproliferative activity against human HT-29 cells after 72 hrs by MTT assay; type: functional, cell-based; settings: HT-29, 72 h
Jurkat [2] = test: Antiproliferative activity against human Jurkat cells after 72 hrs by MTT assay; type: functional, cell-based
Procedure, shortened: (§1)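 Cells seeded at 8 × 10³ per well and incubated 18 h at 37 °C, 5% CO₂, then exposed to a range of compound concentrations for 72 h at 37 °C. Jurkat and HL-60 were grown in RPMI-1640, the others in DMEM, with penicillin, streptomycin and 10% FBS. DMSO stocks (10 mM); DMSO ≤0.25% final. Viability by MTT. […] Mean ± SE of ≥3 independent experiments.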

MCF7 = test: Antiproliferative activity against human MCF7 cells after 72 hrs by MTT assay; type: functional, cell-based; settings: MCF7, 72 h
HL-60 = test: Antiproliferative activity against human HL60 cells after 72 hrs by MTT assay; type: functional, cell-based; settings: HL-60, 72 h
A549 [3] = test: Antiproliferative activity against human A549 cells after 72 hrs by MTT assay; type: functional, cell-based; settings: A549, 72 h
HeLa [4] = test: Antiproliferative activity against human HeLa cells after 72 hrs by MTT assay; type: functional, cell-based
A549 [5] = test: Resistance ratio of IC50 for human taxol-resistant A549-T12 cells expressing tubulin mutant gene to IC50 for human A549 cells; type: functional
CCRF-CEM [6] = test: Resistance ratio of IC50 for human vinblastine-resistant CEM/VBL100 cells overexpressing P-glycoprotein to IC50 for human CEM cells; type: functional
LoVo [7] = test: Resistance ratio of IC50 for human doxorubicin-resistant LoVo/DX cells overexpressing P-glycoprotein to IC50 for human LoVo cells; type: functional
Bos taurus = species on record: Bos taurus; test: Displacement of [3H]colchicine from tubulin in bovine brain at 5 uM DEAE-cellulose filter method
[8] = Antiproliferative activity against human taxol-resistant A549-T12 cells expressing tubulin mutant gene after 72 hrs by MTT assay; type: functional, cell-based; settings: A549, 72 h
Procedure, shortened: (§2)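 Resistant sublines cultured under selection: LoVo^Doxo (doxorubicin-resistant LoVo subclone) in complete Ham's F12 with doxorubicin 0.1 μg/mL; A549-T12 in complete DMEM with taxol 12 nM. Seeded at 8 × 10³ per well, 18 h preincubation, then 72 h compound exposure at 37 °C. MTT read-out.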

[9] = Antiproliferative activity against human vinblastine-resistant CEM/VBL100 cells overexpressing P-glycoprotein after 72 hrs by MTT assay; type: functional, cell-based; settings: CEM/VBL100, 72 h
CCRF-CEM [10] = test: Antiproliferative activity against human CEM cells after 72 hrs by MTT assay; type: functional, cell-based
[11] = Antiproliferative activity against human doxorubicin-resistant LoVo/DX cells overexpressing P-glycoprotein after 72 hrs by MTT assay; type: functional, cell-based; procedure, shortened: as §2
LoVo [12] = test: Antiproliferative activity against human LoVo cells after 72 hrs by MTT assay; type: functional, cell-based; procedure, shortened: as §1
HeLa [13] = test: Downregulation of Xiap expression in human HeLa cells at 250 to 500 nM after 24 hrs by Western blot analysis; type: functional, cell-based
Procedure, shortened: (§3)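 HeLa cells treated for 24 or 48 h, washed twice with ice-cold PBS and lysed on ice 30 min; lysates spun at 15000 ×g, 4 °C. Protein (20 μg) resolved by SDS–PAGE on 7.5–15% gels and blotted to PVDF. Specific primary antibodies for 2 h at room temperature, then peroxidase secondary for 60 min, ECL detection. Membranes stripped and reprobed for β-actin as loading control.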

HeLa [14] = test: Downregulation of Mcl-1 expression in human HeLa cells at 250 to 500 nM after 24 hrs by Western blot analysis; type: functional, cell-based; procedure, shortened: as §3
HeLa [15] = test: Effect on Bax expression in human HeLa cells at 250 to 500 nM after 24 to 48 hrs by Western blot analysis; type: functional, cell-based; procedure, shortened: as §3
HeLa [16] = test: Downregulation of Bcl-2 expression in human HeLa cells at 250 to 500 nM after 24 to 48 hrs by Western blot analysis; type: functional, cell-based; procedure, shortened: as §3
HeLa [17] = test: Induction of apoptosis in human HeLa cells assessed as appearance of cleaved caspase-8 protein at 250 to 500 nM after 24 to 48 hrs by Western blot analysis; type: functional, cell-based; procedure, shortened: as §3
HeLa [18] = test: Induction of apoptosis in human HeLa cells assessed as disappearance of uncleaved caspase-2 protein at 250 to 500 nM after 24 to 48 hrs by Western blot analysis; type: functional, cell-based; procedure, shortened: as §3
HeLa [19] = test: Induction of apoptosis in human HeLa cells assessed as ROS production; type: functional, cell-based
HeLa [20] = test: Induction of apoptosis in human HeLa cells assessed as mitochondrial polarization; type: functional, cell-based
HeLa [21] = test: Induction of apoptosis in human HeLa cells assessed as effect on caspase-9 activation at 250 to 500 nM after 24 to 48 hrs by Western blot analysis; type: functional, cell-based; procedure, shortened: as §3
HeLa [22] = test: Induction of apoptosis in human HeLa cells assessed as increase in caspase-3-mediated PARP cleavage at 250 to 500 nM after 24 to 48 hrs by Western blot analysis; type: functional, cell-based; procedure, shortened: as §3
HeLa [23] = test: Induction of apoptosis in human HeLa cells assessed as caspase-3 activation at 250 to 500 nM after 24 to 48 hrs by Western blot analysis; type: functional, cell-based; procedure, shortened: as §3
HeLa [24] = test: Induction of apoptosis in human HeLa cells at 500 nM after 24 to 48 hrs by Annexin V-FITC/propidium iodide staining based biparametric cytofluorimetric analysis; type: functional, cell-based
Procedure, shortened: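 HeLa cells treated at 250 or 500 nM for 24 or 48 h, then labelled with annexin-V-FITC (phosphatidylserine) plus propidium iodide. Red and green fluorescence measured by biparametric flow cytometry. Mean ± SEM of three independent experiments.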

HeLa [25] = test: Effect on cyclin B expression in human HeLa cells at 250 to 500 nM after 24 hrs by Western blot analysis; type: functional, cell-based; procedure, shortened: as §3
[26] = target: T1, M-phase inducer phosphatase 3 (Homo sapiens) (UniProt P30307); test: Induction of cdc25C phosphorylation in human HeLa cells assessed as cdc2 kinase dephosphorylation at Tyr15 in human HeLa cells at 250 to 500 nM after 24 to 48 hrs by Western blot analysis; type: cell-based; procedure, shortened: as §3
T1 sequence (whole entry): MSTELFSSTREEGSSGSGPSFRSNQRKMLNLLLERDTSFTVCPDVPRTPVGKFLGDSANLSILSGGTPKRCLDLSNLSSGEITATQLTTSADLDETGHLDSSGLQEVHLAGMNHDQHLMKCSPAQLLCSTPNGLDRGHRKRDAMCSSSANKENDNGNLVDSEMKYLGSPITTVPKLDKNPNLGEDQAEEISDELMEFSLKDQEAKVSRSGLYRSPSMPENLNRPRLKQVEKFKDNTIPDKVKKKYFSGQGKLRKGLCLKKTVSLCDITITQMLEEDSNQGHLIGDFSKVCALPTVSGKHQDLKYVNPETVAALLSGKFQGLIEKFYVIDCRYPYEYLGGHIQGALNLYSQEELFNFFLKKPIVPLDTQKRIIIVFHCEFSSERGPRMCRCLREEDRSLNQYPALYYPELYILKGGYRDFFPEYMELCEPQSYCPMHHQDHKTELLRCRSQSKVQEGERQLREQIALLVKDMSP

[27] = target: T1, M-phase inducer phosphatase 3 (Homo sapiens); test: Induction of cdc25C phosphorylation in human HeLa cells at 250 to 500 nM after 24 to 48 hrs by Western blot analysis; type: cell-based; procedure, shortened: as §3
Jurkat [28] = test: Cell cycle arrest in human Jurkat cells assessed as accumulation of cells at G2/M phase at 125 nM after 24 hrs by propidium iodide staining based flow cytometric analysis; type: functional
Procedure, shortened: (§4)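 HeLa or Jurkat cells (5 × 10⁵, exponential growth) treated 24 h with 31–500 nM compound. Cells fixed in ice-cold 70% ethanol, treated with lysis buffer containing RNase A and 0.1% Triton X-100, then stained with propidium iodide. DNA content measured by flow cytometry to give phase distribution. Mean ± SEM of three independent experiments.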

HeLa [29] = test: Cell cycle arrest in human HeLa cells assessed as accumulation of cells at G2/M phase at 125 nM after 24 hrs by propidium iodide staining based flow cytometric analysis; type: functional; procedure, shortened: as §4
[30] = Growth inhibition of human resting PBL after 72 hrs by MTT assay; type: cell-based; settings: resting peripheral blood lymphocytes (PBL)
PBL = test: Growth inhibition of PHA-stimulated human PBL after 72 hrs by MTT assay; type: functional
HeLa [31] = test: Induction of survivin phosphorylation at Thr34 in human HeLa cells at 250 to 500 nM after 24 to 48 hrs by Western blot analysis

- Activity [26]: Active
- Activity [27]: Active
- inhibition (Bos taurus): 66%
- IC50 [1]: 1100 nM
- IC50 (CCRF-CEM [10]): 61 nM
- IC50 (LoVo [12]): 72 nM
- IC50 (HT-29): 702 nM
- IC50 (Jurkat [2]): 48.6 nM
- IC50 (MCF7): 33.4 nM
- IC50 (HL-60): 205 nM
- IC50 (HeLa [4]): 82.1 nM
SMILES: COc1cc(-c2nc(C)sc2-c2ccc3ccccc3c2)cc(OC)c1OC
- Ratio IC50 (A549 [5]): 1
- Ratio IC50 (CCRF-CEM [6]): 1.4
- Ratio IC50 (LoVo [7]): 2.1
- Activity (HeLa [13]): Active
- Activity (HeLa [14]): Active
- Activity (HeLa [15]): inactive
- Activity (HeLa [16]): Active
- Activity (HeLa [17]): Active
- Activity (HeLa [18]): Active
- Activity (HeLa [19]): Active
- Activity (HeLa [20]): Active
- Activity (HeLa [21]): inactive
- Activity (HeLa [22]): Active
- Activity (HeLa [23]): Active
- Activity (HeLa [24]): Active
- Activity (HeLa [25]): inactive
- Activity (Jurkat [28]): Active
- Activity (HeLa [29]): Active
- IC50 [8]: 121 nM
- IC50 [9]: 88 nM
- IC50 [11]: 150 nM
- GI50 at 72 h [30]: 1270 nM
- GI50 (PBL): 285 nM
- Activity (HeLa [31]): Active

- IC50 [1]: > 20000 nM
- IC50 (HT-29): 3920 nM
- IC50 (Jurkat [2]): 6660 nM
- IC50 (MCF7): > 10000 nM
- IC50 (HL-60): 3480 nM
- IC50 (A549 [3]): 3960 nM
- IC50 (HeLa [4]): 4140 nM
SMILES: COc1cc(-c2nc(N(C)C)sc2-c2ccc(C)cc2)cc(OC)c1OC

- IC50 [1]: > 20000 nM
- IC50 (HT-29): 729 nM
- IC50 (Jurkat [2]): 836 nM
- IC50 (MCF7): 2380 nM
- IC50 (HL-60): 2570 nM
- IC50 (A549 [3]): 2900 nM
- IC50 (HeLa [4]): 1400 nM
SMILES: COc1cc(-c2nc(N(C)C)sc2-c2ccc3ccccc3c2)cc(OC)c1OC

- IC50 (HT-29): 1420 nM
- IC50 (Jurkat [2]): 1760 nM
- IC50 (MCF7): 606 nM
- IC50 (HL-60): 3430 nM
- IC50 (A549 [3]): 2560 nM
- IC50 (HeLa [4]): 500 nM
SMILES: COc1ccc(-c2sc(C)nc2-c2cc(OC)c(OC)c(OC)c2)cc1

Continued, molecule first:

SMILES: COc1ccc(-c2sc(N(C)C)nc2-c2cc(OC)c(OC)c(OC)c2)cc1
- IC50 [1]: > 20000 nM
- IC50 (HT-29): 497 nM
- IC50 (Jurkat [2]): 7600 nM
- IC50 (MCF7): 8360 nM
- IC50 (HL-60): 1890 nM
- IC50 (A549 [3]): > 10000 nM
- IC50 (HeLa [4]): 3370 nM

SMILES: CNc1nc(-c2cc(OC)c(OC)c(OC)c2)c(-c2ccc(OC)cc2)s1
- Ratio IC50 (A549 [5]): 0.9
- Ratio IC50 (CCRF-CEM [6]): 1.5
- Ratio IC50 (LoVo [7]): 0.8
- inhibition (Bos taurus): 61%
- IC50 [1]: 1300 nM
- IC50 [8]: 125 nM
- IC50 [9]: 15 nM
- IC50 (CCRF-CEM [10]): 10 nM
- IC50 [11]: 152 nM
- IC50 (LoVo [12]): 190 nM
- IC50 (HT-29): 6.3 nM
- IC50 (Jurkat [2]): 34.3 nM
- IC50 (MCF7): 37.6 nM
- IC50 (HL-60): 27.3 nM
- IC50 (A549 [3]): 138 nM
- IC50 (HeLa [4]): 70.1 nM

SMILES: COc1cc(-c2nc(C)sc2-c2ccc(C)cc2)cc(OC)c1OC
- IC50 (HT-29): 722 nM
- IC50 (Jurkat [2]): 517 nM
- IC50 (MCF7): 1740 nM
- IC50 (HL-60): 1510 nM
- IC50 (A549 [3]): 1950 nM
- IC50 (HeLa [4]): 1100 nM

SMILES: COc1cccc2c1C(=O)c1c(O)c3c(c(O)c1C2=O)C[C@@](O)(C(=O)CO)C[C@@H]3O[C@H]1C[C@H](N)[C@H](O)[C@H](C)O1 [DOXORUBICIN]
- IC50 [11]: 13200 nM
